Test results from ChEMBL document CHEMBL4825764, “Flavonoid Monomers as Potent, Nontoxic, and Selective Modulators of the Breast Cancer Resistance Protein (ABCG2)” (J Med Chem, 2021).
Calls of active or inactive are those of the source. No cut-off for these calls is given here.

How the values were obtained:
[1] = test system: 2008; assay: Selectivity index, ratio of EC50 for inhibition of MRP1 (unknown origin) expressed in 2008/MRP1 cells assessed as reversal of doxorubicin resistance to Inhibition of BCRP (unknown origin) expressed in MCF7/MX100 cells assessed as reversal of topotecan resistance; assay type: cell-based; conditions: Homo sapiens
How it was run: (§1)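 Selectivity index is the EC50 against the other transporter's line divided by the EC50 in the BCRP line. All values come from 5-day MTS reversal assays. These use topotecan in HEK293/R2 (0–2000 nM) or MCF7-MX100 (0–100 μM), doxorubicin in 2008/MRP1, and paclitaxel in LCC6MDR, each with modulator at 0–1000 nM.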

[2] = test system: L929; assay: Cytotoxicity against mouse L929 cells assessed as reduction in cell viability; assay type: cell-based
[3] = organism: Homo sapiens; assay: Selectivity index, ratio of EC50 for inhibition of MRP1 (unknown origin) expressed in 2008/MRP1 cells assessed as reversal of doxorubicin resistance to EC50 for inhibition of BCRP (unknown origin) transfected in HEK293/R2 cells assessed as reversal of topotecan resistance; assay type: cell-based; how it was run: as §1
[4] = organism: Homo sapiens; assay: Selectivity index, ratio of EC50 for inhibition of P-gp (unknown origin) expressed in LCC6MDR cells assessed as reversal of paclitaxel resistance to EC50 for Inhibition of BCRP (unknown origin) expressed in MCF7/MX100 cells assessed as reversal of topotecan resistance; assay type: cell-based; how it was run: as §1
[5] = organism: Homo sapiens; assay: Selectivity index, ratio of EC50 for inhibition of P-gp (unknown origin) expressed in LCC6MDR cells assessed as reversal of paclitaxel resistance to EC50 for inhibition of BCRP (unknown origin) transfected in HEK293/R2 cells assessed as reversal of topotecan resistance; assay type: cell-based; how it was run: as §1
[6] = target: T1, BCRP (ABCG2) (Homo sapiens, UniProt Q9UNQ0); assay: Inhibition of BCRP (unknown origin) expressed in HEK293/R2 cells assessed as conformational change by measuring increase in 5D3 shift at 1 uM preincubated for 15 mins followed by FITC mouse antihuman BCRP antibody addition measured after 30 mins by flow cytometry analysis; assay type: cell-based; conditions: HEK293/R2 cells expressing BCRP, time 45 min
T1 sequence (Q9UNQ0 whole entry): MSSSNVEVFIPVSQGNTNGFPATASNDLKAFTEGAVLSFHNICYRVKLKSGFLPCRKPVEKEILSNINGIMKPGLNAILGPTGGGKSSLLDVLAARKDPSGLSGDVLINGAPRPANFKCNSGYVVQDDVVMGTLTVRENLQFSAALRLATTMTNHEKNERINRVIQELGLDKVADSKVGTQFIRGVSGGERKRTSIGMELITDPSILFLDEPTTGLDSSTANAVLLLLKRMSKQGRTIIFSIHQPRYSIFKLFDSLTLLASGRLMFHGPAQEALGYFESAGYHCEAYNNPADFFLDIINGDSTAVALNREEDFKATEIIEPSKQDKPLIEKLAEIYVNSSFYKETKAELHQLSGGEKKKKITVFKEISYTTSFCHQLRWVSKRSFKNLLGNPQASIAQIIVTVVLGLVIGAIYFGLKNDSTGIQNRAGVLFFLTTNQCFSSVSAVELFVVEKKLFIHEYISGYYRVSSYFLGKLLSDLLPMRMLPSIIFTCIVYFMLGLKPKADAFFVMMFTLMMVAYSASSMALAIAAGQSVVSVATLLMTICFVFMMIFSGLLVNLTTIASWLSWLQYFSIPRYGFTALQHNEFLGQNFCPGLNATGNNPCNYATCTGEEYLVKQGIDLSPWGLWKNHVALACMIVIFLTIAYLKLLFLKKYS
How it was run: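 5 × 10^5 HEK293/R2 cells in FACS buffer were shaken 15 min at 37 °C with 1 μM compound. FITC 5D3 anti-BCRP was then added for 30 min at 37 °C and fluorescence read by flow cytometry on FL1. Compound-only background was subtracted and the untreated DMSO shift removed. Result is % of the 1 μM Ko143-induced shift.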

[7] = target: T1, BCRP (ABCG2); assay: Inhibition of BCRP (unknown origin) expressed in HEK293/R2 cells assessed as conformational change by measuring increase in 5D3 shift at 10 uM preincubated for 15 mins followed by FITC mouse antihuman BCRP antibody addition measured after 30 mins by flow cytometry analysis; assay type: cell-based; conditions: HEK293/R2 cells expressing BCRP, time 45 min
How it was run: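 HEK293/R2 cells (5 x 10⁵) in FACS buffer (0.1 % BSA, 1 mM EDTA in PBS) were pre-incubated with compound for 15 min at 37 °C with shaking. FITC anti-human BCRP antibody (clone 5D3) was then added for 30 min at 37 °C. Cells were washed and read by flow cytometry (FL1, 50,000 events). Compound-only FITC background and the DMSO-control signal were subtracted, and the shift was expressed as % of the 1 µM Ko143 shift.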

[8] = test system: HEK293; assay: Effect on BCRP protein expression in human HEK293/R2 cells at 1 to 3 uM after 24 hrs by flow cytometric analysis; assay type: functional, cell-based; conditions: dose 1-3 µM
How it was run: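 HEK293/R2 and HEK293/pcDNA3.1 cells were exposed to 0, 1 or 3 μM compound for 24 hr, with 0.1–0.3% DMSO as solvent control. Cells were trypsinized and stained with FITC anti-human BCRP for 45 min at 4 °C, with an IgG2b-FITC isotype control. Surface signal was read by flow cytometry on FL1 over 50,000 events.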

[9] = target: T2, Broad substrate specificity ATP-binding cassette transporter ABCG2 (Homo sapiens, UniProt Q9UNQ0); assay: Inhibition of BCRP (unknown origin) expressed in human HEK293/R2 cells assessed as increase in intracellular topotecan accumulation by measuring fold change at 1 uM after 2 hrs in presence of topotecan by flow cytometry analysis relative to control; assay type: cell-based; conditions: hek293/r2, 2 h
T2 sequence (Q9UNQ0 whole entry): T1 sequence (Q9UNQ0 whole entry)
How it was run: (§2)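 5 × 10^5 HEK293/pcDNA3.1 or HEK293/R2 cells in 1 mL were incubated 2 hr at 37 °C with 50 μM topotecan or 5 μM mitoxantrone plus 1 or 2 μM modulator, with DMSO as the vehicle control. Cells were washed in cold PBS and resuspended in FACS buffer. Flow cytometry read FL1 (topotecan) or FL4 (mitoxantrone) over 50,000 events, normalized to wild-type cells.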

[10] = target: T2, Broad substrate specificity ATP-binding cassette transporter ABCG2; assay: Inhibition of BCRP (unknown origin) expressed in wild type HEK293/pcDNA3.1 cells assessed as increase in intracellular topotecan accumulation at 1 to 2 uM after 2 hrs in presence of topotecan by flow cytometry analysis relative to control; assay type: cell-based; conditions: hek293, 2 h, dose 1-2 µM; how it was run: as §2
[11] = organism: Homo sapiens; assay: Selectivity index, ratio of EC50 for inhibition of P-gp (unknown origin) expressed in LCC6MDR cells assessed as reversal of mitoxantrone resistance to EC50 for inhibition of BCRP (unknown origin) expressed in HEK293/R2 cells assessed as reversal of mitoxantrone resistance; assay type: cell-based
How it was run: (§3)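 Selectivity index is the EC50 in 2008/MRP1 or LCC6MDR divided by the EC50 in HEK293/R2. All three lines were measured by 5-day mitoxantrone co-incubation with modulator, with MTS/PMS read-out at 490 nm.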

[12] = target: T2, Broad substrate specificity ATP-binding cassette transporter ABCG2; assay: Inhibition of BCRP (unknown origin) expressed in human HEK293/R2 cells assessed as increase in intracellular topotecan accumulation by measuring fold change at 2 uM after 2 hrs in presence of topotecan by flow cytometry analysis relative to control; assay type: cell-based; conditions: hek293/r2, 2 h; how it was run: as §2
[13] = target: T2, Broad substrate specificity ATP-binding cassette transporter ABCG2; assay: Inhibition of BCRP (unknown origin) expressed in human HEK293/R2 cells assessed as increase in intracellular mitoxantrone accumulation by measuring fold change at 2 uM after 2 hrs in presence of mitoxantrone by flow cytometry analysis relative to control; assay type: cell-based; conditions: hek293/r2, 2 h; how it was run: as §2
[14] = target: T2, Broad substrate specificity ATP-binding cassette transporter ABCG2; assay: Inhibition of BCRP (unknown origin) expressed in wild type HEK293/pcDNA3.1 cells assessed as increase in intracellular mitoxantrone accumulation at 1 to 2 uM after 2 hrs in presence of mitoxantrone by flow cytometry analysis relative to control; assay type: cell-based; conditions: hek293, 2 h, dose 1-2 µM; how it was run: as §2
[15] = target: T2, Broad substrate specificity ATP-binding cassette transporter ABCG2; assay: Inhibition of BCRP (unknown origin) expressed in human HEK293/R2 cells assessed as increase in intracellular mitoxantrone accumulation by measuring fold change at 1 uM after 2 hrs in presence of mitoxantrone by flow cytometry analysis relative to control; assay type: cell-based; conditions: hek293/r2, 2 h; how it was run: as §2
[16] = organism: Homo sapiens; assay: Selectivity index, ratio of EC50 for inhibition of MRP1 (unknown origin) expressed in 2008/MRP1 cells assessed as reversal of mitoxantrone resistance to EC50 for inhibition of BCRP (unknown origin) expressed in HEK293/R2 cells assessed as reversal of mitoxantrone resistance; assay type: cell-based; how it was run: as §3

Row | Compound | Ratio EC50 [1] | IC50 [2] [µM] | Ratio EC50 [3] | Ratio EC50 [4] | Ratio EC50 [5] | also measured
1 | COC(=O)c1cccc(COc2c(-c3ccc(OCCOCCN=[N+]=[N-])cc3)oc3ccccc3c2=O)c1 | 20 | 67.5 | 12 | 20 | 12 | –
2 | COC(=O)c1cccc(COc2c(-c3ccc(OCCOCCn4cc(CN(Cc5ccccc5)Cc5ccccc5)nn4)cc3)oc3ccccc3c2=O)c1 | 34 | > 100 | 31 | 34 | 31 | –
3 | COc1cc2c(cc1OC)CN(CCc1ccc(NC(=O)c3cccc4c(=O)c5cccc(OC)c5[nH]c34)cc1)CC2 | – | – | – | – | – | inhibition at 0.5 h, 1 µM [6]: 100%
4 | COC(=O)c1cccc(COc2c(-c3ccc(OCCOCCn4cc(CCN5C(=O)c6ccccc6C5=O)nn4)cc3)oc3ccccc3c2=O)c1 | 10 | > 100 | 22 | 10 | 22 | –
5 | O=c1c(O)c(-c2ccc(O)c(O)c2)oc2cc(O)cc(O)c12 [QUERCETIN] | – | – | – | – | – | inhibition at 0.5 h, 10 µM [7]: 39%
6 | COC(=O)c1cccc(COc2c(-c3ccc(OCCOCCOCCn4cc(CCN5C(=O)c6ccccc6C5=O)nn4)cc3)oc3ccccc3c2=O)c1 | – | > 100 | 6 | – | 6 | –
7 | COC(=O)c1cccc(COc2c(-c3ccc(OCCOCCOCCn4cc(CN(CCO)Cc5ccccc5)nn4)cc3)oc3ccccc3c2=O)c1 | 625 | > 100 | 714 | 193 | 220 | Activity [8]: inactive; fold change (FC) [9]: 7.1; inhibition (INH) [10]: Not Active; Ratio EC50 [11]: 5; fold change (FC) [12]: 7; fold change (FC) [13]: 5.8; inhibition (INH) [14]: Not Active; fold change (FC) [15]: 6.5; Ratio EC50 [16]: 4
